Blank lines part the entries; values can stand above or below the molecule they belong to. Activity calls are given as the source filed them. The rule behind the calls is not given here.
Columns and labels:
A549 [1] = assay: Antiproliferative activity against human A549 cells assessed as reduction in cell viability after 24 hrs by MTT assay; type: functional, cell-based; details: A549, 24 h
MCF7 [2] = assay: Antiproliferative activity against human MCF7 cells assessed as growth inhibition at 10 uM after 72 hrs by MTT assay relative to control; type: functional; details: read-out: GI
In short: (§1)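 Single-concentration MTT screen on MCF-7 and A549 cells grown in DMEM + 10% FBS. Cells at 3000–6000/well, cultured overnight, then given compound in buffer with 1% DMSO for 72 h. MTT (0.5 mg/mL) added for 4 h, formazan dissolved in DMSO, A570 read. Percent inhibition reported as the average ± S.D. of three independent measurements.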

MCF7 [3] = assay: Antiproliferative activity against human MCF7 cells assessed as growth inhibition at 1 uM after 72 hrs by MTT assay relative to control; type: functional; details: for inhibition of growth at 1 µM: read-out: GI; in short: as §1
A549 [4] = assay: Antiproliferative activity against human A549 cells assessed as growth inhibition at 10 uM after 72 hrs by MTT assay relative to control; type: functional; details: read-out: GI; in short: as §1
A549 [5] = assay: Antiproliferative activity against human A549 cells assessed as growth inhibition at 1 uM after 72 hrs by MTT assay relative to control; type: functional; details: for inhibition of growth at 1 µM: read-out: GI; in short: as §1
Homo sapiens [6] = organism: Homo sapiens; assay: Inhibition of PDK (unknown origin) using RYHGHSMSDP as substrate at 80 uM after 30 mins by Kinase-Glo luminescent assay
A549 [7] = assay: Antiproliferative activity against human A549 cells assessed as growth inhibition after 72 hrs by MTT assay; type: functional, cell-based; details: Homo sapiens, A549, 72 h; read-out: IC50
In short: (§2)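 MTT viability assay. Cancer lines seeded at 3000–6000 cells/well and L02 at 7000 cells/well, cultured overnight, then exposed to a full dose range for 72 h. MTT (0.5 mg/mL) added for 4 h, supernatant removed, formazan dissolved in DMSO, absorbance read at 570 nm. IC50 taken as the mean of three independent experiments. Cells grown in DMEM + 10% FBS, 37 °C, 5% CO2.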

MCF7 [8] = assay: Antiproliferative activity against human MCF7 cells assessed as growth inhibition after 72 hrs by MTT assay; type: functional, cell-based; details: Homo sapiens, MCF7, 72 h; read-out: IC50; in short: as §2
SH-SY5Y = assay: Antiproliferative activity against human SHSY-5Y cells assessed as growth inhibition after 72 hrs by MTT assay; type: functional, cell-based; details: Homo sapiens, SH-SY5Y, 72 h; read-out: IC50; in short: as §2
HCT-116 = assay: Antiproliferative activity against human HCT-116 cells assessed as growth inhibition after 72 hrs by MTT assay; type: functional, cell-based; details: Homo sapiens, HCT-116, 72 h; read-out: IC50; in short: as §2
A-375 = assay: Antiproliferative activity against human A375 cells assessed as growth inhibition after 72 hrs by MTT assay; type: functional, cell-based; details: Homo sapiens, A-375, 72 h; read-out: IC50; in short: as §2
PC-3 = assay: Antiproliferative activity against human PC3 cells assessed as growth inhibition after 72 hrs by MTT assay; type: functional, cell-based; details: Homo sapiens, PC-3, 72 h; read-out: IC50; in short: as §2
L02 = assay: Cytotoxicity against human L02 cells assessed as reduction in cell viability after 72 hrs by MTT assay; type: cell-based; details: Homo sapiens, L02, 72 h; read-out: IC50; in short: as §2
[9] = Inhibition of PDK (unknown origin) using RYHGHSMSDP as substrate after 30 mins by Kinase-Glo luminescent assay; set-up: species or system Homo sapiens
Homo sapiens [10] = organism: Homo sapiens; assay: Inhibition of PDK (unknown origin) using RYHGHSMSDP as substrate at 1 uM after 30 mins by Kinase-Glo luminescent assay

Compound: O=C(c1ccccc1)C(Cl)Cl
IC50 (A549 [1]): 15.9 µM
inhibition of growth at 10 µM (MCF7 [2]): 42.2%
growth inhibition (GI) (MCF7 [3]): inactive
inhibition of growth at 10 µM (A549 [4]): 55.2%
growth inhibition (GI) (A549 [5]): inactive
inhibition (Homo sapiens [6]): 36.6%
IC50 (A549 [7]): 18.7 µM
IC50 (MCF7 [8]): 21.4 µM
IC50 (SH-SY5Y): 17.7 µM
IC50 (HCT-116): 12.9 µM
IC50 (A-375): 16.9 µM
IC50 (PC-3): 23.1 µM
IC50 (L02): 19.7 µM
EC50 [9]: > 80000 nM

Compound: O=C([O-])C(Cl)Cl.[Na+] [SODIUM DICHLOROACETATE]
IC50 (A549 [7]): 19500 µM
IC50 (MCF7 [8]): 13400 µM
IC50 (SH-SY5Y): 17400 µM
IC50 (HCT-116): 9800 µM
IC50 (A-375): 20100 µM
IC50 (PC-3): 15700 µM
IC50 (L02): 21700 µM

Compound: O=C(c1ccc(N2CCCC2)c([N+](=O)[O-])c1)C(Cl)Cl
inhibition of growth at 10 µM (MCF7 [2]): 94.6%
inhibition of growth at 1 µM (MCF7 [3]): 23%
inhibition of growth at 10 µM (A549 [4]): 97.3%
inhibition of growth at 1 µM (A549 [5]): 30.6%
inhibition (Homo sapiens [10]): 32.4%

Compound: O=C(c1ccc(N2CCCCC2)c([N+](=O)[O-])c1)C(Cl)Cl
inhibition of growth at 10 µM (MCF7 [2]): 95.8%
inhibition of growth at 1 µM (MCF7 [3]): 22.4%
inhibition of growth at 10 µM (A549 [4]): 97.1%
inhibition of growth at 1 µM (A549 [5]): 38.9%
inhibition (Homo sapiens [10]): 40.2%

Now from value to molecule, other results behind:

inhibition (Homo sapiens [10]): 65.8%
IC50 (A549 [7]): 1.2 µM
IC50 (MCF7 [8]): 1.9 µM
IC50 (SH-SY5Y): 1.1 µM
IC50 (HCT-116): 0.5 µM
IC50 (A-375): 0.9 µM
IC50 (PC-3): 0.47 µM
EC50 [9]: 550 nM
Compound: CC(C)(C)c1ccc(Nc2ccc(C(=O)C(Cl)Cl)cc2[N+](=O)[O-])cc1
inhibition of growth at 10 µM (MCF7 [2]): 96.4%
inhibition of growth at 1 µM (MCF7 [3]): 41.2%
inhibition of growth at 10 µM (A549 [4]): 93.2%
inhibition of growth at 1 µM (A549 [5]): 48.8%
IC50 (L02): 5.9 µM

inhibition (Homo sapiens [10]): 48.8%
IC50 (A549 [7]): 3.1 µM
IC50 (MCF7 [8]): 2.98 µM
IC50 (SH-SY5Y): 2.3 µM
IC50 (HCT-116): 1.5 µM
IC50 (A-375): 1.8 µM
IC50 (PC-3): 2.34 µM
EC50 [9]: 1490 nM
Compound: CC(C)(O)c1ccc(Nc2ccc(C(=O)C(Cl)Cl)cc2[N+](=O)[O-])cc1
inhibition of growth at 10 µM (MCF7 [2]): 92.8%
inhibition of growth at 1 µM (MCF7 [3]): 33.9%
inhibition of growth at 10 µM (A549 [4]): 96.3%
inhibition of growth at 1 µM (A549 [5]): 37.9%
IC50 (L02): 7.8 µM

inhibition (Homo sapiens [10]): 17.4%
Compound: O=C(c1ccc(-n2cncn2)c([N+](=O)[O-])c1)C(Cl)Cl
inhibition of growth at 10 µM (MCF7 [2]): 11.9%
growth inhibition (GI) (MCF7 [3]): inactive
inhibition of growth at 10 µM (A549 [4]): 58.9%
growth inhibition (GI) (A549 [5]): inactive

From ChEMBL document CHEMBL4732185, “Synthesis, biological evaluation and structure-activity relationship of novel dichloroacetophenones targeting pyruvate dehydrogenase kinases with potent anticancer activity” (Eur J Med Chem, 2021)
